OXTR potentiator: human OXTR potentiators, primary screen, fluorescence, CHO-OTR cells, Fluo-8 calcium | Oxytocin receptor (Homo sapiens), P30559 | Fluo-8 calcium fluorescence, potentiator mode; 0% = oxytocin EC15, 100% = EC100 | activation, % at 3 µM | 0.061% of 320,000 active | AID 2445, 2010;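 active = activation above that plate's cutoff, the mean activation of tested compounds plus 3 SD, cut at about 6.6% in these data, passing the limit was not always enough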
Target sequence (P30559 whole entry, looked up): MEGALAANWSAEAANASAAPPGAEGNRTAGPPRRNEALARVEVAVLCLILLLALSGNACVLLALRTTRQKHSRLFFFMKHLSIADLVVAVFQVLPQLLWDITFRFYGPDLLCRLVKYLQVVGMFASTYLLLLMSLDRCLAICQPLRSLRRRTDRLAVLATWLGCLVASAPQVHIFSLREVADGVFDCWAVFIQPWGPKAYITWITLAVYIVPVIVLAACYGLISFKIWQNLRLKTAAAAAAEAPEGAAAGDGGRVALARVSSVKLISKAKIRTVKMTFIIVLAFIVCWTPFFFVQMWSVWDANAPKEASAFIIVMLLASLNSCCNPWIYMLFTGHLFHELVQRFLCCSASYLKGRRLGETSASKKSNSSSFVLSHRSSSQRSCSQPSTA
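System: human OTR in CHO cells / Also added: sub-maximal oxytocin, roughly EC15 / Control set: EC15 oxytocin low, 75 nM oxytocin high / Schedule: 6 min compound pre-incubation at room temperature, 100 s kinetic read / Compound: single-point 3.0 µM / Replication: singlicate / Technique: Fluo-8 calcium dye fluorescence / Read-out basis: % activation of max/min ratio relative to oxytocin controls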
V1aR counter: agonists of human V1a receptor, primary screen, counter-screen for OXTR agonist project, fluorescence, CHO-V1R cells; Vasopressin V1a receptor (Homo sapiens), P37288; Fluo-8 calcium fluorescence, agonist mode; 0% DMSO, 100% 3 nM vasopressin; activation, % at 3 µM; 0.25% of 320,000 active;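 active = activation above the mean activation of all tested compounds plus 3 SD, per screening run, cut at about 20% in these data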;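 note: signal is peak over basal fluorescence ratio across a 100 second FLIPR read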
OXTR ag: human OXTR agonists, primary screen, fluorescence, CHO-OTR cells, Fluo-8 calcium | Fluo-8 calcium fluorescence; normalized: DMSO 0%, oxytocin 100% | activation, % at 3 µM | 0.32% of 320,000 active | AID 2435, 2010;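 active = activation above the mean of all tested compounds plus 3 SD, cutoff set per screening run, cut at about 20% in these data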;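 note: peak over basal fluorescence ratio from a 100 s FLIPR kinetic read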
TRPML3 ag: human TRPML3 channel agonists, primary screen, cell-based, HEK293 TRPML3-YFP, Fluo-8 calcium fluorescence, 3 µM | 0.29% of 220,000 active | 100% = the carbachol control signal | activation, % at 3 µM;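 active = activation above its plate's cutoff, the mean activation of the plate's test wells plus 3 SD, cut at about 12% in these data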
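Test system: HEK293 cells stably carrying human TRPML3-YFP; Doses: single dose, 3 µM final nominal compound, 0.3% DMSO final; Schedule: dye loading 1 h 37 °C then 30 min ambient, 125 s read; Technique: Fluo-8 calcium fluorescence; Benchmarks: high control carbachol 87 µM, low control DMSO.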
zfTRPN1 agonist: zebrafish TRPN1 channel agonists, primary screen, cell-based, HEK293, calcium fluorescence | HEK293 zebrafish TRPN1-YFP, Fluo-8 calcium fluorescence; 100% = response to 87 µM carbachol | AID 1424, 2008 | activation, % at 3 µM | transient receptor potential cation channel N1 (TRPN1/NompC), Danio rerio | 0.18% of 220,000 active;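 active = activation above its plate's cutoff, the mean activation of test wells on that plate plus 3 SD, cut at about 19% in these data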
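Material – zebrafish TRPN1-YFP in HEK293 cells · Doses – 3 µM single point · Schedule – dye 1 h 37 °C plus 30 min RT · Signal – Fluo-8 calcium fluorescence, excitation 470-495 nm, emission 515-575 nm · Read-out – % activation versus carbachol response · Control set – carbachol high, DMSO low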
Large screens that a line does not name were inactive. Sampled rows, rich in hits. Any-hit rate of the full collection: about 0.58%.

Cc1cccc(N(CC(=O)NC2CCCC2)C(=O)c2nsc(Cl)c2Cl)c1C	none
O=C1CCN2C=Nc3cccc4ccc1c2c34	V1aR counter 29, OXTR ag 38
CCOC(=O)CCC(=O)NNC(=O)c1ccc(NC(=O)c2ccccc2)cc1	none
Cc1ccc(NC(=S)NC(=O)c2ccc(-c3ccc(Cl)cc3)o2)c(O)c1	none
N#Cc1ccc(-c2nc3ccc(Br)cc3c(=O)n2O)cc1	none (no result: TRPML3 ag, zfTRPN1 agonist)
COC(=O)C1(c2ccccc2)NC(c2cccs2)C2C(=O)N(c3ccccc3)C(=O)C21 (stereo not given)	V1aR counter 20.9, OXTR ag 23.2
Cc1ccc(C(=O)NC(=S)NNC(=O)c2ccc([N+](=O)[O-])cc2)cc1	none (no result: TRPML3 ag, zfTRPN1 agonist)
COc1cc(/C=C2\SC(=S)N(C(Cc3ccccc3)C(=O)O)C2=O)ccc1O (stereo not given)	V1aR counter 29.7, OXTR ag 28.0, TRPML3 ag 11.9, zfTRPN1 agonist 22.4
CCCc1nnc(NC(=O)Cn2c(=O)oc3cc(Br)ccc32)s1	V1aR counter 32.3, OXTR ag 33.6
N#Cc1ccccc1S(=O)(=O)N1CCN(C(=O)CCc2ccccc2)CC1	none (no result: TRPML3 ag, zfTRPN1 agonist)
CNC(=O)c1c(NC(=O)c2ccco2)sc2c1CCC2	none (no result: TRPML3 ag, zfTRPN1 agonist)
O=C(c1ccc(S(=O)(=O)c2ccccc2Cl)c([N+](=O)[O-])c1)N1CCN(Cc2ccccc2)CC1	none
N=c1c2c(-c3ccccc3)c(-c3ccccc3)n(Cc3ccco3)c2ncn1Cc1ccco1	V1aR counter 36, OXTR ag 36
COc1ccc(C(=O)NNC(=S)NC(=O)c2ccc(OC)cc2)cc1	V1aR counter 28.2, OXTR ag 43.1 (no result: TRPML3 ag, zfTRPN1 agonist)
Cc1cc(NC(=O)CCN2C(=O)C3C4CCC(C4)C3C2=O)c(C)cc1Br (stereo not given)	none
O=C(NNC(=S)NC(=O)c1ccc(Br)cc1)c1ccc([N+](=O)[O-])cc1	V1aR counter 62.5, OXTR ag 64.2 (no result: TRPML3 ag, zfTRPN1 agonist)
Cc1cc(C)nc(/N=C(\N)Nc2ccc(OCc3ccccc3)cc2)n1	V1aR counter 76.8, OXTR ag 75.1, TRPML3 ag 101.5, zfTRPN1 agonist 111.5
C=CCn1c(SCC(=O)N2CCCC2=O)nc2sc(CC)cc2c1=O	V1aR counter 40, OXTR ag 38 (no result: TRPML3 ag, zfTRPN1 agonist)
CCCCc1ncc(CN2CCC(CC3CCCCO3)(C(=O)OCC)CC2)[nH]1 (stereo not given)	none
N=c1oc2c3c4c(cc2cc1C(=O)Nc1ccccc1)CCCN4CCC3	V1aR counter 60, OXTR ag 112
CCCCC(=O)Nc1nc(C)c(C(C)=O)s1	none
Cc1cc(C)c2c(=O)n(CC(=O)NC3CCCC3)sc2n1	none
CCOC(=O)[C@H]1[C@H]2COc3ccc(C)cc3[C@@H]2N2C(=O)c3cc(F)ccc3NC(=O)[C@@]12C	none (no result: TRPML3 ag, zfTRPN1 agonist)
CN(C)/C=N/C1=C(C#N)C(c2cccs2)c2ccc3ccccc3c2O1 (stereo not given)	none (no result: OXTR potentiator, V1aR counter, OXTR ag)
OCCC1CN(Cc2cnc(-c3ccc(Cl)cc3)nc2)CCN1C1CCCCC1 (stereo not given)	none
Cc1sc2ncnc(N/N=C/c3cccc(O)c3)c2c1C	none
O=C(CCl)Nc1ncc(S(=O)(=O)c2ccc([N+](=O)[O-])cc2)s1	none (no result: TRPML3 ag, zfTRPN1 agonist)
COc1cc(/C=C(/C#N)C(=O)NC(C)c2ccccc2)cc(OC)c1O (stereo not given)	none (no result: TRPML3 ag, zfTRPN1 agonist)
Cc1ccc2nc(/C(C#N)=C\c3ccc(N4CCOCC4)o3)[nH]c2c1	V1aR counter 30.1, OXTR ag 42.8
CC(C)CC1=NN2C(=N)/C(=C\c3coc4ccccc4c3=O)C(=O)N=C2S1	none (no result: OXTR potentiator, V1aR counter, OXTR ag)
CCCCN(C(=O)CCC(=O)Nc1cc(C)on1)C(C(=O)NC1CCCC1)c1ccc(OC)cc1 (stereo not given)	none (no result: TRPML3 ag, zfTRPN1 agonist)
Cc1cc(C)c(OCC(=O)Nc2ccccc2N2CCOCC2)c(C)c1	TRPML3 ag 15.2, zfTRPN1 agonist 24.0
c1ccc(CNc2ncnc3c2cnn3Cc2ccccc2)cc1	V1aR counter 21, OXTR ag 25
Cc1ccccc1C(=O)NNC(=S)NC(=O)c1ccccc1	V1aR counter 40, OXTR ag 53
Cc1ccc(C(=O)NC(=S)NNC(=O)c2ccccc2)cc1	V1aR counter 89, OXTR ag 82 (no result: TRPML3 ag, zfTRPN1 agonist)
O=C(Nc1cc(S(=O)(=O)N2CCCCC2)ccc1Cl)c1ccccc1NS(=O)(=O)c1ccc(F)cc1	TRPML3 ag 13.4, zfTRPN1 agonist 19.4
CCOC(=O)CC1C(=O)NCCN1c1nc2c(C)cccn2c(=O)c1/C=C1\SC(=S)N(CC(C)C)C1=O (stereo not given)	TRPML3 ag 12, zfTRPN1 agonist 36 (no result: OXTR potentiator, V1aR counter, OXTR ag)
N#C/C(=C(/O)c1ccc([N+](=O)[O-])cc1)c1nc2ccccc2[nH]1	none
CCCOc1ccc(C(=O)NC(=S)NNC(=O)c2c(-c3ccccc3)noc2C)cc1	V1aR counter 106.0, OXTR ag 93.2, TRPML3 ag 51.6, zfTRPN1 agonist 99.2
CCn1c(=O)c(C(=O)NNC(=O)c2ccccc2Cl)c(O)c2ccccc21	V1aR counter 41, OXTR ag 22 (no result: TRPML3 ag, zfTRPN1 agonist)
CC(C)(C)N(NC(=O)c1ccccc1)C(=O)c1ccc(C(=O)N(NC(=O)c2ccccc2)C(C)(C)C)cc1	none
CCCC(C)C(=O)Nc1ncc(S(=O)(=O)c2ccc([N+](=O)[O-])cc2)s1 (stereo not given)	V1aR counter 45.8, OXTR ag 22.5 (no result: TRPML3 ag, zfTRPN1 agonist)
CCN1C(=O)c2cccc3c(S(=O)(=O)NCc4ccccc4)ccc1c23	none (no result: TRPML3 ag, zfTRPN1 agonist)
Cc1ccc(C(=O)NNC(=S)NC(=O)c2ccccc2)cc1	V1aR counter 96, OXTR ag 88 (no result: TRPML3 ag, zfTRPN1 agonist)
CCC(C)(C)C(=O)Nc1ncc(S(=O)(=O)c2ccc([N+](=O)[O-])cc2)s1	V1aR counter 22.2, OXTR ag 32.8
CC(=O)Nc1ccc(/C=N/N2C(=O)NC(C)(c3ccc(OC(F)F)cc3)C2=O)cc1 (stereo not given)	V1aR counter 38.5, OXTR ag 55.2
Nc1c(C(=O)c2ccccc2)sc2nsc(SCCN3CCOCC3)c12	V1aR counter 49, OXTR ag 49
Cc1cc(C)c(NC(=O)C2CC(=O)N(C(C)C)C2)c(C)c1 (stereo not given)	none (no result: TRPML3 ag, zfTRPN1 agonist)
CCN(CC)CCNC(=O)Cn1c(C)cc2ccccc2c1=O	none
CCOc1ccc(/C=C2\SC(=S)NC2=O)cc1OC	none
CC(C)c1csc(CN2CCCC(CCC(=O)NCc3ccccc3F)C2)n1 (stereo not given)	none
CN(C)c1ccc(/C=C/c2cc[n+]([O-])cc2)cc1	TRPML3 ag 11.9
CC(=O)Nc1cccc(C(=O)/C=C/c2ccc(N(C)C)cc2)c1	V1aR counter 132.2, OXTR ag 194.5, TRPML3 ag 20.0, zfTRPN1 agonist 43.8

Compound activity as filed in PubChem BioAssay.
